These results are taken from ChEMBL document CHEMBL4665630, “Synthesis and biological evaluation of anthraquinone derivatives as allosteric phosphoglycerate mutase 1 inhibitors for cancer treatment” (Eur J Med Chem, 2019).

One test concerns A549. As to the kind of experiment: Antiproliferative activity against human A549 cells assessed as reduction in cell viability measured after 72 hrs by MTT assay. The format is functional, cell-based. To be noted: A549, 72 h. Put shortly:
(§1)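 Cells grown in RPMI-1640 (H1299, PC9) or F-12K (A549) with 10% FBS and penicillin/streptomycin; 2000 H1299 or A549 or 1000 PC9 cells per well, attached 24 h, exposed to inhibitor 72 h; MTT 0.5 mg/mL for 4 h, absorbance at 570 nm; mean ± s.d., n=3.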
(In general: Formazan colour is commonly taken as a measure of viable cells.)

A further test relates to PC-9. In words: Antiproliferative activity against human PC-9 cells assessed as reduction in cell viability measured after 72 hrs by MTT assay. In kind it is functional, cell-based. To be noted: PC-9, 72 h. In outline:
as §1

The target in test [1] is Phosphoglycerate mutase 1 (Homo sapiens, UniProt P18669). As to the kind of experiment: Inhibition of human recombinant PGAM1 by measuring decrease in OD by enzyme based assay. In outline: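 C-terminal His6-tagged PGAM1, Ni-NTA purified, 4.6 nM, preincubated with inhibitor in DMSO; coupled enolase/pyruvate kinase M2/LDH system in 100 mM Tris-HCl, 100 mM KCl, 5 mM MgCl2, 1 mM ADP, 0.2 mM NADH, 4 mM 3PG; NADH loss read at 340 nm. Counter-screen without PGAM1 using 4 mM 2PG. Mean ± s.d., n=3.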

The next test has as its system NCI-H1299. As to the kind of experiment: Antiproliferative activity against human H1299 cells assessed as reduction in cell viability measured after 72 hrs by MTT assay. The format is functional, cell-based. To be noted: NCI-H1299, 72 h. In outline: as §1

Each structure is given as a SMILES string. Some results are limits rather than exact numbers.

Chain of Phosphoglycerate mutase 1 (P18669 whole entry): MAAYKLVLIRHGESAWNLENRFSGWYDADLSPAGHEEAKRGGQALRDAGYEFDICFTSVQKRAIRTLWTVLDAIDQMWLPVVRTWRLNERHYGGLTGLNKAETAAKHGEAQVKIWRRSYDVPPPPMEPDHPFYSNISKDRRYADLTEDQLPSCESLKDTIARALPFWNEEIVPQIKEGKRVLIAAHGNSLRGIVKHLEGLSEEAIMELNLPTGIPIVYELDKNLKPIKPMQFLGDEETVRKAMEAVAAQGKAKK

Consider `CC(C)(C)c1ccc(S(=O)(=O)Nc2cc3c(c(O)c2O)C(=O)c2ccccc2C3=O)cc1`, for which the IC50 (as a rule, the concentration that inhibits the measured activity by half) in the test on A549 is 8.1 µM; with PC-9, 9.5 µM; in test [1], 0.49 µM; in the test with NCI-H1299 it was 10.2 µM.

Regarding `O=C1c2ccccc2C(=O)c2c1cc(NS(=O)(=O)c1cccc3ccccc13)c(O)c2O`, the concentration for half-maximal inhibition (IC50) in the test on A549 worked out at 50.5 µM; with PC-9 it was 18.1 µM; in test [1], 1.29 µM; in the test on NCI-H1299 it was 7.7 µM.

Regarding `CN1CCN(c2ccc(S(=O)(=O)Nc3cc4c(c(O)c3O)C(=O)c3ccccc3C4=O)cc2)CC1`, the IC50 in test [1] is more than 10 µM.

For `O=C1c2ccccc2C(=O)c2c1cc(NS(=O)(=O)c1ccc(Cl)c(C(F)(F)F)c1)c(O)c2O`, the IC50 was 21.6 µM with A549, 17.5 µM in the test with PC-9, 0.55 µM in test [1] and 13 µM in the test on NCI-H1299.

With `CCCCS(=O)(=O)Nc1cc2c(c(O)c1O)C(=O)c1ccccc1C2=O`, the values for the IC50 (in test [1]; in the test with NCI-H1299) were 2.05 µM and 38.8 µM, respectively.

For `CS(=O)(=O)Nc1cc2c(c(O)c1O)C(=O)c1ccccc1C2=O`, the IC50 in test [1] came to 5.37 µM; with NCI-H1299 it was 28.5 µM.

Consider `O=C1c2ccccc2C(=O)c2c1cc(NS(=O)(=O)c1ccc(F)c(C(F)(F)F)c1)c(O)c2O`, for which the IC50 in test [1] was 0.63 µM; in the test with NCI-H1299, 22.6 µM.

Take `O=C1c2ccccc2C(=O)c2c1cc(NS(=O)(=O)c1ccc3ccccc3c1)c(O)c2O`: the half-inhibitory concentration (IC50) was more than 100 µM in the test on A549, 4.7 µM in the test on PC-9, 0.19 µM in test [1] and 8.7 µM in the test with NCI-H1299.

For `O=C1c2ccccc2C(=O)c2c1cc(NS(=O)(=O)c1ccc(Cl)s1)c(O)c2O`, the IC50 in the test with A549 turned out to be 12.2 µM; in the test on PC-9, 16.1 µM; in test [1], 0.55 µM; with NCI-H1299 it was 17.7 µM.

With `CC1CC(C)CN(c2ccc(S(=O)(=O)Nc3cc4c(c(O)c3O)C(=O)c3ccccc3C4=O)cc2)C1` (configuration not stated), the IC50 in the test with A549 turned out to be 9.2 µM; in the test on PC-9, 11.6 µM; in test [1] it was 2.6 µM; in the test on NCI-H1299, 10.3 µM.

Turning to `O=C1c2ccccc2C(=O)c2c1cc(NS(=O)(=O)c1cccs1)c(O)c2O`, the IC50 in test [1] came to 0.84 µM; in the test on NCI-H1299, 25.8 µM.

For the compound `COc1ccc(S(=O)(=O)Nc2cc3c(c(O)c2O)C(=O)c2ccccc2C3=O)cc1OC`, the 50% inhibitory concentration (IC50) in test [1] amounted to 2.81 µM; with NCI-H1299, 26.7 µM.

Consider `O=C1c2ccccc2C(=O)c2c1cc(NS(=O)(=O)c1ccccc1)c(O)c2O`, for which the values for the IC50 (in test [1]; in the test with NCI-H1299) were 1.5 µM and 21.3 µM, respectively.

Turning to `O=C1c2ccccc2C(=O)c2c1cc(NS(=O)(=O)c1ccc(C3CCCCC3)cc1)c(O)c2O`, the half-maximal inhibitory concentration (IC50) in the test with A549 is 11.2 µM; in the test with PC-9 it was 11.5 µM; in test [1], 0.097 µM; in the test on NCI-H1299 it was 4.6 µM.

For `Cc1ccc(S(=O)(=O)Nc2cc3c(c(O)c2O)C(=O)c2ccccc2C3=O)cc1`, the IC50 turned out to be 25.4 µM with A549, 15.7 µM with PC-9, 0.36 µM in test [1] and 7.7 µM in the test on NCI-H1299.

As to `COc1ccc(S(=O)(=O)Nc2cc3c(c(O)c2O)C(=O)c2ccccc2C3=O)c(OC)c1`, the values for the IC50 (in test [1]; in the test with NCI-H1299) were 2.86 µM and 20 µM, respectively.

As to `O=C1c2ccccc2C(=O)c2c1cc(NS(=O)(=O)N1CCOCC1)c(O)c2O`, the IC50 in test [1] was more than 10 µM.

For `CN(C)S(=O)(=O)Nc1cc2c(c(O)c1O)C(=O)c1ccccc1C2=O`, the half-maximal inhibitory concentration (IC50) in test [1] was more than 10 µM.

As to `O=C1c2ccccc2C(=O)c2c1cc(NS(=O)(=O)c1ccc(N3CCCCC3)cc1)c(O)c2O`, the IC50 is 6.3 µM in the test on A549, 3 µM with PC-9, 0.33 µM in test [1] and 10 µM in the test on NCI-H1299.

With `O=C1c2ccccc2C(=O)c2c1cc(NS(=O)(=O)c1ccc(-c3ccc(F)cc3)cc1)c(O)c2O`, the IC50 in the test with A549 is 12 µM; in the test with PC-9, 5.4 µM; in test [1], 0.26 µM; with NCI-H1299 it was 6.2 µM.

With `O=C1c2ccccc2C(=O)c2c1cc(NS(=O)(=O)C1CCCCC1)c(O)c2O`, the IC50 in test [1] was 1.75 µM; in the test with NCI-H1299, 21.8 µM.

In the case of `O=C1c2ccccc2C(=O)c2c1cc(NS(=O)(=O)c1cccc3cccnc13)c(O)c2O`, the IC50 in test [1] is 2.05 µM; in the test on NCI-H1299, 47.6 µM.

As to `COc1cccc(S(=O)(=O)Nc2cc3c(c(O)c2O)C(=O)c2ccccc2C3=O)c1`, the IC50 in test [1] was 0.48 µM; in the test with NCI-H1299 it was 27.3 µM.

With `O=C1c2ccccc2C(=O)c2c1cc(NS(=O)(=O)c1ccc(-c3ccc(Cl)cc3)cc1)c(O)c2O`, the IC50 in the test on A549 stood at 6.8 µM; in the test on PC-9, 6.6 µM; in test [1] it was 0.14 µM; with NCI-H1299, 6.3 µM.
